According to PMC6282775 (Journal of Clinical Pharmacology, 2018):

How the values were obtained:
[1] = Safety evaluations in the clinical study; type: in vivo, human
Summary of the method: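 Open-label, multicenter, parallel-group study in healthy subjects and subjects with moderate (Child-Pugh B) or severe (Child-Pugh C) hepatic impairment. Subjects fasted at least 10 h, then took one oral 300-mg capsule dose of test compound with water 30 min after starting a standard meal. No food for 4 h. Adverse events, vital signs, clinical laboratory tests and ECGs were recorded, with follow-up 7–10 days after dosing.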

[2] = test system: CYP3A; settings: cited from earlier work
[3] = test system: plasma proteins; settings: cited from earlier work
[4] = Unbound fraction; type: in vivo, human; settings: for fraction unbound: human, plasma, oral, 300 mg, median value of individual mean fu%, plasma 6 and 12 hours postdose; for GMR of unbound AUC0‐∞ / GMR of unbound Cmax: single 300-mg dose of alectinib
Summary of the method: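 Single oral 300 mg dose given 30 min after the start of a standard ~514 kcal meal, after a ≥10 h fast. Plasma taken 6 and 12 h postdose was dialyzed in triplicate, and plasma and buffer were analysed by LC-MS/MS. Samples were spiked if levels were too low. fu% = unbound/total ×100, geometric mean of triplicates (outlier dropped if CV >45.0%). GMRs from ANOVA of log Cmax and AUC0‐∞, with matched controls as a random effect.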

[5] = Clinical hepatic impairment study: total plasma PK of alectinib and M4; type: in vivo, human; settings: single 300-mg dose of alectinib
[6] = moderate hepatic impairment/matched healthy subjects
[7] = severe hepatic impairment/matched healthy subjects

fraction unbound ([4]; healthy subjects matched for moderate): 0.00206
fraction unbound ([4]; healthy subjects matched for severe): 0.0014
fraction unbound ([4]; moderate hepatic impairment): 0.00229
fraction unbound ([4]; severe hepatic impairment): 0.00179
GMR of unbound AUC0‐∞ [4, 6]: 186%
GMR of unbound Cmax [4, 6]: 148%
GMR of unbound AUC0‐∞ [4, 7]: 285%
GMR of unbound Cmax [4, 7]: 130%
GMR of total AUC0‐∞ [5, 6]: 160%
GMR of total Cmax [5, 6]: 128%
GMR of total AUC0‐∞ [5, 7]: 220%
GMR of total Cmax [5, 7]: 100%
Structure (SMILES): CCc1cc2c(cc1N1CCC(N3CCOCC3)CC1)C(C)(C)c1[nH]c3cc(C#N)ccc3c1C2=O [Alectinib]
changes in vital signs, laboratory values, or electrocardiogram measurements ([1]; single oral 300 mg, during the study): No clinically significant changes
tolerability ([1]; single oral dose of 300 mg, healthy subjects and subjects with moderate or severe hepatic impairment): well tolerated
increase in exposure on coadministration of a potent CYP3A inhibitor [2]: 75%
protein binding in vitro [3]: ≥ 99%
